Measured values as given in ChEMBL document CHEMBL5705890, “Antitumor activity of an allosteric inhibitor of centromere-associated protein-E” (Proc Natl Acad Sci U S A, 2010).

Experiments:
NCI-H292 [1] = assay: Anticancer activity against human NCI-H292 cells assessed as cell growth inhibition measured after 72 hrs by DAPI staining based analysis; assay type: functional
HPAF-II = assay: Anticancer activity against human HPAF-II cells assessed as cell growth inhibition measured after 72 hrs by DAPI staining based analysis; assay type: functional
A-431 = assay: Anticancer activity against human A-431 cells assessed as cell doubling measured for 72 hrs by DAPI staining based analysis; assay type: functional
BV-173 = assay: Anticancer activity against human BV-173 cells assessed as cell doubling measured for 72 hrs by DAPI staining based analysis; assay type: functional
BHT-101 = assay: Anticancer activity against human BHT-101 cells assessed as cell growth inhibition measured after 72 hrs by DAPI staining based analysis; assay type: functional
How it was run: (§1)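 Cells were seeded, and DNA content at 24 h after seeding (T0) was read by imaging of fixed, DAPI-stained cells. Cells were then exposed to a range of drug concentrations for a further 72 h (T72) and DNA content was read again. T72 values were normalized to T0, and GI50 was taken from curve fits as the concentration giving 50% growth inhibition relative to T0 and Ymax.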

A549 = assay: Anticancer activity against human A549 cells assessed as cell growth inhibition measured after 72 hrs by DAPI staining based analysis; assay type: functional
How it was run: (§2)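 Cells were seeded and, after 24 h, DNA content was read as T0. Cells were then exposed to varying drug concentrations for a further 72 h (T72). Fixed cells were DAPI-stained and DNA content measured by automated imaging. T72 values were normalized to T0. GI50 is the concentration giving 50% growth inhibition between T0 and Ymax, obtained by curve fitting.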

NCI-H292 [2] = assay: Anticancer activity against human NCI-H292 cells assessed as cell doubling measured for 72 hrs by DAPI staining based analysis; assay type: functional
SW837 = assay: Anticancer activity against human SW837 cells assessed as cell doubling measured for 72 hrs by DAPI staining based analysis; assay type: functional
HT-1376 = assay: Anticancer activity against human HT-1376 cells assessed as cell doubling measured for 72 hrs by DAPI staining based analysis; assay type: functional
TK-10 = assay: Anticancer activity against human TK-10 cells assessed as cell doubling measured for 72 hrs by DAPI staining based analysis; assay type: functional
DoTc2-4510 = assay: Anticancer activity against human DoTc2-4510 cells assessed as cell doubling measured for 72 hrs by DAPI staining based analysis; assay type: functional
CWR22R = assay: Anticancer activity against human 22Rv1 cells assessed as cell growth inhibition measured after 72 hrs by DAPI staining based analysis; assay type: functional; how it was run: as §2
NCI-H2171 = assay: Anticancer activity against human NCI-H2171 cells assessed as cell growth inhibition measured after 72 hrs by DAPI staining based analysis; assay type: functional
C-4-II = assay: Anticancer activity against human C-4-II cells assessed as cell growth inhibition measured after 72 hrs by DAPI staining based analysis; assay type: functional; how it was run: as §1
SW1088 = assay: Anticancer activity against human SW1088 cells assessed as cell doubling measured for 72 hrs by DAPI staining based analysis; assay type: functional
AN3-CA = assay: Anticancer activity against human AN3-CA cells assessed as cell growth inhibition measured after 72 hrs by DAPI staining based analysis; assay type: functional; how it was run: as §2
SK-N-FI = assay: Anticancer activity against human SK-N-FI cells assessed as cell growth inhibition measured after 72 hrs by DAPI staining based analysis; assay type: functional
T47D = assay: Anticancer activity against human T47D cells assessed as cell doubling measured for 72 hrs by DAPI staining based analysis; assay type: functional
SW-620 = assay: Anticancer activity against human SW620 cells assessed as cell doubling measured for 72 hrs by DAPI staining based analysis; assay type: functional
[3] = Anticancer activity against human A7 cells assessed as cell doubling measured for 72 hrs by DAPI staining based analysis; assay type: functional
A673 = assay: Anticancer activity against human A673 cells assessed as cell growth inhibition measured after 72 hrs by DAPI staining based analysis; assay type: functional; how it was run: as §2
NCI-H2170 = assay: Anticancer activity against human NCI-H2170 cells assessed as cell growth inhibition measured after 72 hrs by DAPI staining based analysis; assay type: functional
HCT-116 = assay: Antitumor activity against human HCT-116 cells in xenograft model assessed as tumor growth delay at 125 mg/kg relative to control; assay type: functional
SJRH30 = assay: Anticancer activity against human SJRH30 cells assessed as cell growth inhibition measured after 72 hrs by DAPI staining based analysis; assay type: functional
[4] = molecular target: Centromere-associated protein E (Homo sapiens, UniProt Q02224); assay: Uncompetitive binding affinity to microtubule-stimulated ATPase activity of C-terminal 6-his-tagged CENP-E (2 to 340 residues)(unknown origin) expressed in Escherichia coli BL21(DE3) assessed as apparent inhibition constant; conditions: read-out: Ki(app)
Chain of Centromere-associated protein E (Q02224 whole entry, the tested form may be a part): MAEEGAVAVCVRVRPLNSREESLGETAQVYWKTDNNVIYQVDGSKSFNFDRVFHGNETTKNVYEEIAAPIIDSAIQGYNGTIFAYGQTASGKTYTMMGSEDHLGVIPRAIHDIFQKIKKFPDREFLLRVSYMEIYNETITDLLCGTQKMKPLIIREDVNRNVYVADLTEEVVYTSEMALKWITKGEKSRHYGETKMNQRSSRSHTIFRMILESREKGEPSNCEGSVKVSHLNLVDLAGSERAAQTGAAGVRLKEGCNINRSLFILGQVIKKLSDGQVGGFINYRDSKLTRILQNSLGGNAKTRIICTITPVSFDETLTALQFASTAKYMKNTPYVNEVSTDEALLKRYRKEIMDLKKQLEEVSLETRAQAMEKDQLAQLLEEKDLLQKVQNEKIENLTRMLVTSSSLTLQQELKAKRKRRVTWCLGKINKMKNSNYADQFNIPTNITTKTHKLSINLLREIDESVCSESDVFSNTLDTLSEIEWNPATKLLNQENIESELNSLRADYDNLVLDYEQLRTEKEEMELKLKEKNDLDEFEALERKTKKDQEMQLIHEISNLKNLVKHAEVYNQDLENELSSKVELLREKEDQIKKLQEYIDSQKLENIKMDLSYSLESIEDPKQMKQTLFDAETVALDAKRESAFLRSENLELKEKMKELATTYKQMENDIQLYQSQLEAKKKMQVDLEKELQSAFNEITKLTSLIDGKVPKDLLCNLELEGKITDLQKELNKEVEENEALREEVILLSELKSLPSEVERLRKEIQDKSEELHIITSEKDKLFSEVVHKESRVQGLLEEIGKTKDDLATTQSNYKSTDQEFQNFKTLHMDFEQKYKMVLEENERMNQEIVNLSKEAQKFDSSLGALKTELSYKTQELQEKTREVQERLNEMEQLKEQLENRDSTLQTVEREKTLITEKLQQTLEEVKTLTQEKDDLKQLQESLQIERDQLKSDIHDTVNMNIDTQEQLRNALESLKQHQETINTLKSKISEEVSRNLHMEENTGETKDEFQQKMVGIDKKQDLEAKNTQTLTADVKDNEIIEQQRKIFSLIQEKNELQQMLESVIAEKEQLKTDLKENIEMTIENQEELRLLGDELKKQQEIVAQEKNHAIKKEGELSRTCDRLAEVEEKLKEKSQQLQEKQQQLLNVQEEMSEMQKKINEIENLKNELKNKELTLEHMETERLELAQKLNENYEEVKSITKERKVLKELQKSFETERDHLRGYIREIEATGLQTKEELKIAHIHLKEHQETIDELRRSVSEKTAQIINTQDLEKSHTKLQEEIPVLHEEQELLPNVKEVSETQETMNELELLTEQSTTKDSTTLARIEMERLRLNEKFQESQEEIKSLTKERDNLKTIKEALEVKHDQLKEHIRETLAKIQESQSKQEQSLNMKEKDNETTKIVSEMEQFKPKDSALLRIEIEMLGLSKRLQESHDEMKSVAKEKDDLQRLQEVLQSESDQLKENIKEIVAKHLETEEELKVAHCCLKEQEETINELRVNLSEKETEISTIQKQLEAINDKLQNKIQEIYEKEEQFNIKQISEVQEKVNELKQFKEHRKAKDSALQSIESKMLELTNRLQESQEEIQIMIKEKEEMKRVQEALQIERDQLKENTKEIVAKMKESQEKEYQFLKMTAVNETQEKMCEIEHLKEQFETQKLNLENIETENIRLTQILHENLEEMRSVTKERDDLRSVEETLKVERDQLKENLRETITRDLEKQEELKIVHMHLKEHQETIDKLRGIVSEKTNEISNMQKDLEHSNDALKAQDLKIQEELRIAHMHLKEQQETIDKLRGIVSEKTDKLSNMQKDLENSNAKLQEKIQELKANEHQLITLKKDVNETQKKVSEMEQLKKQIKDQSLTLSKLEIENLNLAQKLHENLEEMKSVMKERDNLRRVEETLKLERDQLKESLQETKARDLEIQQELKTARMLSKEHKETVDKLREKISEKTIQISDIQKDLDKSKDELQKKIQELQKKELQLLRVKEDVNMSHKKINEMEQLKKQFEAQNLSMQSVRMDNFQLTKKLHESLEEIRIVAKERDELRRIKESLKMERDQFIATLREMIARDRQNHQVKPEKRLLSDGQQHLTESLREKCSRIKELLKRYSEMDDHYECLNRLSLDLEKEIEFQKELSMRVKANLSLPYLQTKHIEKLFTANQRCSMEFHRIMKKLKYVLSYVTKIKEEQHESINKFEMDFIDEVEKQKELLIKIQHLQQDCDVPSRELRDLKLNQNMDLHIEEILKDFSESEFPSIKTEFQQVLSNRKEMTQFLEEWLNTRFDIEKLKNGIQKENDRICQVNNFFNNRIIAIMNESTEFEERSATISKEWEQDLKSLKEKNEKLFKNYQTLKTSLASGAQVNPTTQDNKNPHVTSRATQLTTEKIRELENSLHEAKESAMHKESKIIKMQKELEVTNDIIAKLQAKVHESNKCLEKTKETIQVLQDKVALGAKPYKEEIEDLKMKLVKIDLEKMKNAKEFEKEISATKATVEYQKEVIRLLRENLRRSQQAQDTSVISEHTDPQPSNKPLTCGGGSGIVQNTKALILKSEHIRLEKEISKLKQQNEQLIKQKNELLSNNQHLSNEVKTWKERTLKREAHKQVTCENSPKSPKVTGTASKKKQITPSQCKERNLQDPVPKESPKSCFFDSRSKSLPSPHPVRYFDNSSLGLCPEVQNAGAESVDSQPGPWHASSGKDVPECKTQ
How it was run: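 CENP-E motor domain (residues 2–340, C-terminal 6-his, from E. coli BL21(DE3)) run in MT-stimulated ATPase with 500 μM ATP, 5 μM paclitaxel-stabilized MT, 1 nM enzyme in PEM25 buffer, pH 6.8. Apparent Ki taken from the concentration-response curves with explicit correction for enzyme concentration.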

RKO = assay: Anticancer activity against human RKO cells assessed as cell doubling measured for 72 hrs by DAPI staining based analysis; assay type: functional
BT-20 = assay: Anticancer activity against human BT-20 cells assessed as cell growth inhibition measured after 72 hrs by DAPI staining based analysis; assay type: functional; how it was run: as §1
5637 = assay: Anticancer activity against human 5637 cells assessed as cell growth inhibition measured after 72 hrs by DAPI staining based analysis; assay type: functional; how it was run: as §2
SH-4 = assay: Anticancer activity against human SH-4 cells assessed as cell doubling measured for 72 hrs by DAPI staining based analysis; assay type: functional
NCI-H2122 = assay: Anticancer activity against human NCI-H2122 cells assessed as cell growth inhibition measured after 72 hrs by DAPI staining based analysis; assay type: functional
[5] = Toxicity in mouse xenografted with human COLO 205 cells at 500 mg/kg, ip administered three doses daily on 2 consecutive weeks; assay type: organism-based; conditions: in vivo, 336 h, time 2 weeks
EKVX = assay: Anticancer activity against human EKVX cells assessed as cell doubling measured for 72 hrs by DAPI staining based analysis; assay type: functional
MX1 = assay: Antitumor activity against human MX1 cells in xenograft model assessed as difference between median time to endpoint time of treated versus control group at 62.5 mg/kg; assay type: functional
NCI-H716 = assay: Anticancer activity against human NCI-H716 cells assessed as cell growth inhibition measured after 72 hrs by DAPI staining based analysis; assay type: functional
Caov-3 cell line = assay: Anticancer activity against human Caov-3 cells assessed as cell growth inhibition measured after 72 hrs by DAPI staining based analysis; assay type: functional
How it was run: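 Cells seeded, DAPI-stained DNA content of fixed cells read by imaging 24 h after seeding (T0), and again after a further 72 h exposure to a range of drug concentrations (T72). T72 values were normalized to T0. Curve fits gave the concentration producing 50% growth inhibition relative to T0 and Ymax (GI50).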

SF-295 = assay: Anticancer activity against human SF-295 cells assessed as cell doubling measured for 72 hrs by DAPI staining based analysis; assay type: functional
MES-SA = assay: Anticancer activity against human MES-SA cells assessed as cell doubling measured for 72 hrs by DAPI staining based analysis; assay type: functional

GI50 (NCI-H292 [1]): 31 nM | GI50 (A549): 21 nM | GI50 (NCI-H2171): 24 nM | GI50 (SK-N-FI): 120 nM | GI50 (NCI-H2170): 25 nM | Ki [4]: 3.2 nM | GI50 (BT-20): 32 nM | GI50 (NCI-H2122): 29 nM | GI50 (NCI-H716): 174 nM
Compound: CC(C)Oc1ccc(C(=O)N[C@H](CNC(=O)CN(C)C)Cc2ccc(-c3cn4cccc([C@H](C)O)c4n3)cc2)cc1Cl [GSK-923295A]
GI50 (HPAF-II): 5030 nM | Activity (A-431): 2.95 | Activity (BV-173): 2.16 | GI50 (BHT-101): 100 nM | Activity (NCI-H292 [2]): 2.2 | Activity (SW837): 1.74 | Activity (HT-1376): 1.74 | Activity (TK-10): 1.94 | Activity (DoTc2-4510): 2.17 | GI50 (CWR22R): 29 nM | GI50 (C-4-II): 46 nM | Activity (SW1088): 2.55 | GI50 (AN3-CA): 23 nM | Activity (T47D): 1.44 | Activity (SW-620): 2.91 | Activity [3]: 2.17 | GI50 (A673): 23 nM | Activity (HCT-116): 37% | GI50 (SJRH30): 26 nM | Activity (RKO): 4.17 | GI50 5637: 23 nM | Activity (SH-4): 3.12 | Activity [5]: Non-Toxic | Activity (EKVX): 2.69 | Time (MX1): 1.4 days | GI50 (Caov-3 cell line): 33 nM | Activity (SF-295): 2.3 | Activity (MES-SA): 3.22
